Measurements reported in PMC2233745 (The Journal of General Physiology, 2001).
Substitutions are numbered along the chain they refer to. Where two headings read alike, the source gives them in different places. One block for each compound: values may come before it. Ends that are not written are not given here.

Legend:
[1] = tested on: HEK-293 cells expressing CNG channels; assay: Forskolin-induced Ca2+ influx through expressed CNG channels in HEK-293 cells; type: cell-based, human; conditions: for forskolin concentration at which delay and rate of Ca2+ influx saturate: 100 μM IBMX
In short: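 HEK-293 cells were infected with channel-encoding adenovirus (MOI 10) and detached at 24 h with PBS/0.03% EDTA. They were loaded at room temperature for 30–40 min with 4 μM fura-2/AM and 0.02% pluronic F-127, then resuspended in HEPES-buffered saline with 1 mM CaCl2, pH 7.4, and stirred in a cuvette. 100 μM IBMX was added at 0 s and forskolin at 180 s. ΔF/F0 was read at ex 380/em 510 nm; n = 4 batches.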

[2] = tested on: voltage-gated Ca2+ channels; assay: Block of Ca2+ influx through voltage-gated Ca2+ channels in GH4C1 cells; type: cell-based, rat; conditions: 1 μM nimodipine, membrane depolarization in 24 mM external KCl, data not shown
[3] = biological target: T1, E583M rat olfactory CNG channel (Rattus norvegicus, UniProt Q00195, E583M); assay: Excised inside-out patch recording, E583M CNG channel; type: biochemical; conditions: for N (Hill coefficient): mean ± SD of three experiments
T1 sequence (Q00195 1-664 E583M): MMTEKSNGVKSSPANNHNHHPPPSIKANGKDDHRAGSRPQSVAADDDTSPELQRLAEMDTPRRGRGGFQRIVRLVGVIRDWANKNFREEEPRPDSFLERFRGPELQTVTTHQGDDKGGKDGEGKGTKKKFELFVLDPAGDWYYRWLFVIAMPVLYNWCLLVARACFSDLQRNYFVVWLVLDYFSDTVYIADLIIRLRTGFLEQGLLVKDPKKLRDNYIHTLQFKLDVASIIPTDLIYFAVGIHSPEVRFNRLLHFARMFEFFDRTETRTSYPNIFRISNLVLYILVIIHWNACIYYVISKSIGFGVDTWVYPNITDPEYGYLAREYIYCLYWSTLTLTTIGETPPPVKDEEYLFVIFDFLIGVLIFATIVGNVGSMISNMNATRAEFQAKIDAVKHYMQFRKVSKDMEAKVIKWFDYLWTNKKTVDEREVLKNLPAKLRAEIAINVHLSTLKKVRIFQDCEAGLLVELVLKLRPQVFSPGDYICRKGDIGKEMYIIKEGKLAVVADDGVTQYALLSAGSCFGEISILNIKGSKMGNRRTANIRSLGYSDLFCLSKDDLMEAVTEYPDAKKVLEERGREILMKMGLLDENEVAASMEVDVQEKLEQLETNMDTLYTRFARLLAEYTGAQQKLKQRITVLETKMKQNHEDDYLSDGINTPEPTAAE

[4] = biological target: T2, C460W/E583M rat olfactory CNG channel (Rattus norvegicus, UniProt Q00195, C460W/E583M); assay: Excised inside-out patch recording, C460W/E583M CNG channel; type: biochemical; conditions: for N (Hill coefficient): mean ± SD of three experiments
T2 sequence (Q00195 1-664 C460W/E583M): T1 sequence (Q00195 1-664 E583M) with C460W

[5] = biological target: T3, WT rat olfactory CNG channel α subunit (Rattus norvegicus, UniProt Q00195); assay: Excised inside-out patch recording, WT CNG channel; type: biochemical; conditions: for N (Hill coefficient): mean ± SD of three experiments
T3 sequence (Q00195 1-664): T1 sequence (Q00195 1-664 E583M) with M583E

[6] = biological target: T4, Δ61–90/C460W/E583M rat olfactory CNG channel (Rattus norvegicus, UniProt Q00195, C460W/DEL61-90/E583M); assay: Excised inside-out patch recording, Δ61–90/C460W/E583M CNG channel; type: biochemical; conditions: Δ61-90/C460W/E583M channel, mean ± SD of three experiments; for EC50: read-out: K1/2 (concentration that gives half-maximal current)
T4 sequence (Q00195 with tags, fused parts or gaps DEL61-90/C460W/E583M): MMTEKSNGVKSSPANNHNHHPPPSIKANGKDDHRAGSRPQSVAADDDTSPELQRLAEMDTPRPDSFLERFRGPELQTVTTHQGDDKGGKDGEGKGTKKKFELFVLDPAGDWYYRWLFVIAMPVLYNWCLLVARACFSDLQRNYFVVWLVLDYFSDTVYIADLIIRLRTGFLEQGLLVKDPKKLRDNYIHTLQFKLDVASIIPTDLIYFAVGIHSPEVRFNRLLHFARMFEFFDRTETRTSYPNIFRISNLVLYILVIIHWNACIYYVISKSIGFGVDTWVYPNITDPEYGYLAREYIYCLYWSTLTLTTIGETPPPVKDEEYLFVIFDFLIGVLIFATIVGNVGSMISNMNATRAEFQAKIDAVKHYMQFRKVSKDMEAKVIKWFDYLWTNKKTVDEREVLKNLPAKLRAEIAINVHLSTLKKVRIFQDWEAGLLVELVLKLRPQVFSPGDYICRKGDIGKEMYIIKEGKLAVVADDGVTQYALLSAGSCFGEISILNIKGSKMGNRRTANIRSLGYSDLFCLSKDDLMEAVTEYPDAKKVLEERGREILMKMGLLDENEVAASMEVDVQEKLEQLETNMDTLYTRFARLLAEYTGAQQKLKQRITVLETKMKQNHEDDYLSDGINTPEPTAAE

HEK-293 cells = assay: Equilibration of PDE inhibitors across the plasma membrane; type: cell-based, human; conditions: data not shown
[7] = tested on: PDE activity in GH4C1 cells; assay: Effect of PDE inhibitors on forskolin-induced Ca2+ influx in GH4C1 cells; type: cell-based, rat; conditions: Δ61–90/C460W/E583M channels, 10 μM forskolin, 1 μM nimodipine
[8] = tested on: PDE activity in HEK-293 cells; assay: Effects of PDE inhibitors on forskolin-induced Ca2+ influx in HEK-293 cells; type: cell-based, human; conditions: C460W/E583M channels, 1 μM forskolin, IBMX 10 or 100 μM, RO-20-1724 10 μM
CNG channel = CNG channel activity in excised patches with PDE inhibitor; type: biochemical, rat; conditions: 100 μM IBMX, data not shown
In short: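 Patch clamp on rat olfactory CNG channels expressed from an adenovirus vector. Gigaohm seals were formed, then patches were excised by shearing the cell off the pipette with a liquid jet. Currents were elicited by 250-ms pulses to +50 and −50 mV from a 0 mV holding potential and sampled at five times the filter setting.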

[9] = tested on: GH4C1 cells expressing C460W/E583M channels; assay: AC activator-induced Ca2+ influx in GH4C1 cells expressing C460W/E583M channels; type: cell-based, rat; conditions: after vehicle or 100 μM IBMX
In short: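 Rat GH4C1 cells kept in Ham's F-10 (15% horse serum, 2.5% FBS, pH 6.8, 37°C), adenovirus-infected (MOI 50), assayed within 12 h of harvest at 48 h post-infection. Loaded 70 min with 4 μM fura-2/AM at room temperature, then washed. Read in pH 7.4 saline (1 mM CaCl2) at ex 380/em 510 nm as ΔF/F0. Nimodipine 1 μM at time zero; IBMX/vehicle at 60 s; agonist afterwards.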

[10] = tested on: HEK-293 and C6–2B glioma cells; conditions: ref Rich et al. 2000, cited from earlier work
[11] = read-out: K1/2 (concentration that gives half-maximal current), +50 mV, mean ± SD of three experiments
[12] = read-out: K1/2 (concentration that gives half-maximal current), −50 mV, mean ± SD of three experiments
[13] = read-out: K1/2, +50 mV, experiment shown in Fig. 2

Compound: COCCOC(=O)C1=C(C)NC(C)=C(C(=O)OC(C)C)C1c1cccc([N+](=O)[O-])c1 (stereo not shown) [nimodipine]
effect on forskolin or pCPT-cGMP induced Ca2+ influx through CNG channels ([1]; 1 μM nimodipine, HEK-293 cells, data not shown): did not alter
block of Ca2+ influx through voltage-gated Ca2+ channels [2]: sufficient to block Ca^2+ influx through voltage-gated Ca^2+ channels

N (Hill coefficient) ([3]; +50 mV): 2.4 ± 0.2
EC50 [3, 11]: 28 ± 2 µM
EC50 [3, 12]: 32 ± 4 µM
EC50 [3, 13]: 25 µM
N (Hill coefficient) ([3]; −50 mV): 1.9 ± 0.2
N (Hill coefficient) ([4]; +50 mV): 2.8 ± 0.3
EC50 [4, 11]: 12 ± 2 µM
EC50 [4, 12]: 6.2 ± 1 µM
EC50 [4, 13]: 11 µM
N (Hill coefficient) ([4]; −50 mV): 2.7 ± 0.1
N (Hill coefficient) ([5]; +50 mV): 2.3 ± 0.1
EC50 [5, 11]: 1.6 ± 0.1 µM
EC50 [5, 12]: 1.3 ± 0.4 µM
N (Hill coefficient) ([5]; −50 mV): 2.5 ± 0.4
EC50 ([6]; +50 mV): 36 ± 4 µM
EC50 ([6]; −50 mV): 16 ± 1 µM
N (Hill coefficient) ([6]; +50 mV): 1.8 ± 0.2
N (Hill coefficient) ([6]; −50 mV): 2.6 ± 0.2
Compound: Nc1nc2c(ncn2[C@@H]2O[C@@H]3COP(=O)(O)O[C@H]3[C@H]2O)c(=O)[nH]1 [cGMP]

time to complete equilibration across the plasma membrane (HEK-293 cells): < 180 s
Compound: COc1ccc(C2CNC(=O)C2)cc1OC1CCCC1 (stereo not shown) [Rolipram]
effect on PDE activity / forskolin-induced Ca2+ influx [7]: also inhibited PDE activity
effect on forskolin-induced Ca2+ influx [8]: significantly increased the forskolin-induced Ca^2+ influx

time to complete equilibration across the plasma membrane (HEK-293 cells): < 180 s
Compound: CC(C)Cn1c(=O)n(C)c(=O)c2[nH]cnc21 [IBMX, 3-isobutyl-1-methylxanthine]
effect on CNG channel activity in excised patches (CNG channel): did not alter CNG channel activity
effect on PDE activity / forskolin-induced Ca2+ influx [7]: significantly inhibited PDE activity
effect on forskolin-induced Ca2+ influx [8]: significant forskolin-induced Ca^2+ influx was observed

Compound: vasoactive intestinal peptide (HSDAVFTDNYTRLRKQMAVKKYLNSILN; ends and bridges not checked; UniProt P01282 125-152, looked up) [VIP]
cAMP accumulation and Ca2+ influx after addition ([9]; 100 nM VIP): caused additional cAMP accumulation and Ca^2+ influx

Compound: C=C[C@@]1(C)CC(=O)[C@]2(O)[C@@]3(C)[C@@H](O)CCC(C)(C)[C@@H]3[C@H](O)[C@H](OC(C)=O)[C@@]2(C)O1 [forskolin]
forskolin concentration at which delay and rate of Ca2+ influx saturate ([1]; HEK-293 cells expressing C460W/E583M channel): 5 µM
forskolin concentration at which delay and rate of Ca2+ influx saturate ([1]; HEK-293 cells expressing E583M channel): 20 µM
forskolin concentration at which delay and rate of Ca2+ influx saturate ([1]; HEK-293 cells expressing WT channel): > 50 µM
forskolin concentration at which delay and rate of Ca2+ influx saturate ([1]; HEK-293 cells expressing Δ61–90/C460W/E583M channel): 20 µM
cAMP accumulation and Ca2+ influx after addition ([9]; 10 μM forskolin): caused additional cAMP accumulation and Ca^2+ influx
forskolin-induced increase in cAMP concentration measured using CNG channels ([10]; local cAMP near the plasma membrane): > 25 µM
forskolin-induced increase in cAMP concentration averaged throughout the accessible cell volume [10]: 1 to 2 µM

Compound: CCOC(=O)c1cnc2c(cnn2CC)c1NN=C(C)C [Etazolate]
effect on forskolin-induced Ca2+ influx [8]: significantly increased the forskolin-induced Ca^2+ influx

Compound: COCc1nc2c([nH]1)c(=O)n(C)c(=O)n2CC(C)C [8-methoxymethyl-IBMX]
effect on PDE activity / forskolin-induced Ca2+ influx [7]: significantly inhibited PDE activity

Compound: CCCCOc1cc(CC2CNC(=O)N2)ccc1OC (stereo not shown) [RO-20-1724, 4-(3-butoxy-4-methoxybenzyl)-2-imidazolidinone]
time to complete equilibration across the plasma membrane (HEK-293 cells): < 180 s
effect on PDE activity / forskolin-induced Ca2+ influx [7]: also inhibited PDE activity
effect on forskolin-induced Ca2+ influx [8]: significant forskolin-induced Ca^2+ influx was observed
